Our source for the Tm and folding enthalpy values is the array DNA melting data of Ke et al. (doi:10.1101/2024.01.08.574731).

Series [1] can be described thus: melting temperature; fluorescence melt of hairpins on a sequencing array, two-state fit, raised by 9.35 °C to match UV melts. Particulars: sodium 0.088 M. The procedure, abridged: (§1)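 Melting temperature and folding enthalpy were derived from bootstrapped two-state fits. The fitted temperatures were raised by 9.35 °C to agree with UV melts, and four replicates were combined by inverse variance. The underlying data were Cy3 fluorescence images of library hairpins, with annealed Cy3 and quencher oligos, on a sequenced MiSeq flow cell in 50 mM Na-HEPES pH 8.0, 25 mM NaCl, taken in 2.5 °C steps up to 60 °C, normalised to pre-quench Cy3 and to control constructs.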

Series [2] is described as follows: folding enthalpy; higher = less favourable; fluorescence melt of hairpins on a sequencing array, two-state fit. As to conditions: sodium 0.088 M. Put shortly:
as §1

For the sequence GGCTCCGAAAGGATCGCC ((((((....)))..))), the Tm in series [1] came to 47.2 °C. Moreover, the folding enthalpy in series [2] was -21.7 kcal/mol.

As to GGCTCCGAAAGGATGGCC ((((((....)))..))), in series [1], the Tm was 52.3 °C. In series [2], the folding enthalpy is -30.9 kcal/mol.

In the case of GGCTCCGGAAACAGAGCC (((((.(....).))))), the Tm in series [1] worked out at 50.5 °C. Besides, the folding enthalpy in series [2] is -34 kcal/mol.

For the sequence GGCTCCGGAAACGGAACC ((.((((....)))).)), in series [1], the Tm came out at 51.1 °C. Moreover, in series [2], the folding enthalpy is -28.9 kcal/mol.

On to GGCTCGGCGAAAGCCGCC (((..(((....)))))), for which the Tm in series [1] was found to be 43 °C. The folding enthalpy in series [2] was -8.18 kcal/mol.

GGCTCGGGAAACCAAGCC ((((.((....)).)))): the Tm in series [1] amounted to 48.8 °C. In series [2], the folding enthalpy was -35.3 kcal/mol.

Consider GGCTCGTCGAAAGACGCC (((..(((....)))))), for which the Tm in series [1] was found to be 42 °C. For the same sequence, the folding enthalpy in series [2] was -9.65 kcal/mol.

Consider GGCTCTGGAAACGGAGCC (((((.(....).))))), for which, in series [1], the Tm stood at 60 °C. For the same sequence, the folding enthalpy in series [2] is -47.1 kcal/mol.

GGCTGATCGAAAGATGCC (((..(((....)))))): the Tm in series [1] was 43.9 °C. For the same sequence, the folding enthalpy in series [2] is -22.6 kcal/mol.

Regarding GGCTGCGAAAGCAATGCC ((((((....)))..))), the Tm in series [1] is 55 °C. The folding enthalpy in series [2] was -22 kcal/mol.

With GGCTGCGAAAGCACCGCC ((((((....)))..))), the Tm in series [1] turned out to be 54.1 °C. Moreover, the folding enthalpy in series [2] was -20.7 kcal/mol.

With GGCTGCGAAAGCAGCGCC ((((((....)))..))), the Tm in series [1] stood at 68.8 °C. For the same sequence, in series [2], the folding enthalpy was -5.65 kcal/mol.

Regarding GGCTGCGAAAGCATGGCC ((((((....)))..))), the Tm in series [1] came to 54.6 °C. In addition, the folding enthalpy in series [2] is -31.8 kcal/mol.

Turning to GGCTGCGGAAACACAGCC (((((.(....).))))), in series [1], the Tm was 56 °C. Further, in series [2], the folding enthalpy was -42 kcal/mol.

For the sequence GGCTGGGCGAAAGCCGCC (((..(((....)))))), the Tm in series [1] is 58.4 °C. Besides, in series [2], the folding enthalpy is -19.6 kcal/mol.

Take GGCTGGGGAAACCCGGTC (.(.(((....))).).): the Tm in series [1] turned out to be 46.1 °C. Moreover, the folding enthalpy in series [2] was -28.5 kcal/mol.

Consider GGCTGTCCGAAAGGAGCC (((..(((....)))))), for which the Tm in series [1] worked out at 47.4 °C. The folding enthalpy in series [2] was -25.1 kcal/mol.

As for GGCTGTCGAAAGACCGCC (((.(((....))).))), the Tm in series [1] was 56.6 °C. In addition, the folding enthalpy in series [2] was -36.6 kcal/mol.

As to GGCTGTCGAAAGACTGCC (((.(((....))).))), the Tm in series [1] was 63 °C. Besides, the folding enthalpy in series [2] was -41.2 kcal/mol.

Take GGCTGTGCGAAAGCAGCC (((..(((....)))))): the Tm in series [1] turned out to be 57.5 °C. In addition, the folding enthalpy in series [2] was -27.1 kcal/mol.

As for GGCTGTGGAAACACGGTC (.(.(((....))).).), the Tm in series [1] was 44.4 °C. The folding enthalpy in series [2] is -28.1 kcal/mol.

In the case of GGCTTAGGAAACTAAGCC (((((((....))))))), the Tm in series [1] amounted to 62.9 °C. Moreover, the folding enthalpy in series [2] was -48.5 kcal/mol.

GGCTTCCGAAAGGATGCC (((.(((....))).))): the Tm in series [1] amounted to 62 °C. Besides, in series [2], the folding enthalpy was -48.9 kcal/mol.

For the sequence GGCTTCGAAAGAACCGCC ((((((....)))..))), the Tm in series [1] stood at 47.4 °C. Moreover, in series [2], the folding enthalpy was -21.1 kcal/mol.

In the case of GGCTTCGAAAGAACGGCC ((((((....)))..))), the Tm in series [1] was 43 °C. The folding enthalpy in series [2] was -27.9 kcal/mol.

In the case of GGCTTCGAAAGAAGCGCC ((((((....)))..))), the Tm in series [1] worked out at 57 °C. The folding enthalpy in series [2] is -9.54 kcal/mol.

GGCTTCGAAAGAAGGGCC ((((((....)))..))): the Tm in series [1] is 40.4 °C. Besides, in series [2], the folding enthalpy is -19.6 kcal/mol.

Consider GGCTTCGGAAACGAGGTC (.(.(((....))).).), for which the Tm in series [1] came out at 39.3 °C. In addition, the folding enthalpy in series [2] is -26.3 kcal/mol.

Take GGCTTGGAAACAAGCC ((((((....)))))): in series [1], the Tm is 66.6 °C. In addition, the folding enthalpy in series [2] was -31.2 kcal/mol.

As for GGCTTGGCGAAAGCCGCC (((..(((....)))))), in series [1], the Tm stood at 68.8 °C. Also, the folding enthalpy in series [2] is -16.6 kcal/mol.

Take GGCTTGGGAAACCAGGCC (((.(((....))).))): the Tm in series [1] was found to be 56.1 °C. For the same sequence, the folding enthalpy in series [2] is -49 kcal/mol.

Consider GGCTTTGGAAACAAAGTC (.(((((....))))).), for which the Tm in series [1] is 48.9 °C. Also, the folding enthalpy in series [2] is -39.8 kcal/mol.

In the case of GGCTTTGGAAACAAGGCC (((.(((....))).))), the Tm in series [1] came to 51.6 °C. In addition, the folding enthalpy in series [2] was -40.5 kcal/mol.

With GGCTTTGGAAACGAAGTC (.(((.(....).))).), the Tm in series [1] amounted to 34.7 °C. The folding enthalpy in series [2] was -14.7 kcal/mol.

For GGGAAACGAAAGTTCCCC (((.(((....))).))), the Tm in series [1] was 51 °C. In addition, in series [2], the folding enthalpy was -30.6 kcal/mol.

For the sequence GGGAAAGGAAACTCTCCC ((((.((....)).)))), in series [1], the Tm was determined as 30.2 °C. Moreover, the folding enthalpy in series [2] was -17.2 kcal/mol.
